EC50 data for one molecule are collected here from BindingDB's records for doi:10.1021/jm701562x (Johannes Gutenberg University, 2008).

Structures can show the parent of a compound that is named as a salt.

Experiment [1] addresses Gamma-aminobutyric acid receptor subunit alpha-1 (Rattus norvegicus, UniProt P62813). Kind of experiment: Agonist activity at rat recombinant GABAA alpha-1-beta-3-gamma-2 receptor expressed in HEK293 cells assessed as normalization of GABA-induced current by whole cell patch-clamp technique. In short, it runs like this: (§1)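 HEK293 cells transiently co-transfected (calcium phosphate) with rat αi, β3 and γ2S cDNAs plus EGFP marker; recorded 2 days later by whole-cell patch clamp in HEPES saline pH 7.35.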
A general note: The patch-clamp technique gives a direct electrical read-out from membranes.

Experiment [2] has as its target Gamma-aminobutyric acid receptor subunit alpha-2 (Rattus norvegicus, UniProt P23576). The experiment in a line: Agonist activity at rat recombinant GABAA alpha-2-beta-3-gamma-2 receptor expressed in HEK293 cells assessed as normalization of GABA-induced current by whole cell patch-clamp technique. The method, boiled down: as §1

Sequence of Gamma-aminobutyric acid receptor subunit alpha-2 (P23576 whole entry): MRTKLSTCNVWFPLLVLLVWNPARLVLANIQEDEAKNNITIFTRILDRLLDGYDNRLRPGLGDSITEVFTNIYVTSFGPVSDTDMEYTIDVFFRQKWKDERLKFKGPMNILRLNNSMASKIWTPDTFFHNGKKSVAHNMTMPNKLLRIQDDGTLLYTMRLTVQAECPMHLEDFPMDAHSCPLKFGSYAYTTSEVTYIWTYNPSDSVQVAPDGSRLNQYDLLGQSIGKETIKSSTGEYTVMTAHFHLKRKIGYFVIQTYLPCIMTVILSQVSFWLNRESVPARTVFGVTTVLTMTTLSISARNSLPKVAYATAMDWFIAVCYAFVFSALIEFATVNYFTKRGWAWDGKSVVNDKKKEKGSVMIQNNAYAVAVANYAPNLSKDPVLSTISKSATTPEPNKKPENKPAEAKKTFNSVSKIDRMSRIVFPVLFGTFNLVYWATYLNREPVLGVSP
Sequence of Gamma-aminobutyric acid receptor subunit alpha-1 (P62813 whole entry): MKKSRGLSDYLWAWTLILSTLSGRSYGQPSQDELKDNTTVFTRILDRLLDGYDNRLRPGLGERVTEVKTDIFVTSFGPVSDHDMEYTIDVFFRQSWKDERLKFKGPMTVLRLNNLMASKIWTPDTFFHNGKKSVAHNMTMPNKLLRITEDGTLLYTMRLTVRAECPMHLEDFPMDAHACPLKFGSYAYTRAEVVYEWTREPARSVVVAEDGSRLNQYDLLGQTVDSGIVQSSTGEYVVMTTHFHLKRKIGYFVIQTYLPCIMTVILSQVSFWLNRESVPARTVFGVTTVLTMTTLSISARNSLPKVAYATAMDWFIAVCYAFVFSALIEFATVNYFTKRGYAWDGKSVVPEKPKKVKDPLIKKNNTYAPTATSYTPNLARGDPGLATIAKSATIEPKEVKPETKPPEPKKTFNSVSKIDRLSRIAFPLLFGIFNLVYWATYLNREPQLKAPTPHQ

For orientation: EC50 means the concentration needed to bring the measured effect to its halfway point. With `NCc1n[nH]c(=O)o1` [5-Aminomethyl-3H-[1,3,4]oxadiazol-2-one Hydrochloride], the EC50 was 280 µM in experiment [1] and 182 µM in experiment [2].
